Experimental data reported in ChEMBL document CHEMBL4028882, “Thiazolino 2-Pyridone Amide Isosteres As Inhibitors of Chlamydia trachomatis Infectivity” (J Med Chem, 2017).
The source made the active and inactive calls. The calls are words filed in the database; no cut-off is given here.

Key:
Chlamydia trachomatis [1] = test: Antimicrobial activity against Chlamydia trachomatis serovar LGV-L2 454/Bu infected in human HeLa229 cells assessed as concentration required to reduce reinfection levels by >= 95% measured 44 to 48 hrs post infection by DAPI staining-based assay; type: functional
Outline: (§1)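 HeLa cells were infected with C. trachomatis LGV-L2 and treated with compound. After 48 h the cells were lysed and the recovered bacteria used to infect fresh HeLa cells. Reinfection was quantified as new inclusion forming units versus cells infected with untreated bacteria. The concentration giving 95% reduction (Reinfect95) was determined from fixed concentrations of 2.5, 1.0, 0.5 and 0.25 μM.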

[2] = Cytotoxicity against human HeLa229 cells assessed as cell viability at 10 uM after 44 to 48 hrs by resazurin-based fluorometry relative to control; parameters: species or system HeLa 229; conditions: read-out: Activity
Outline: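 HeLa host cell viability was measured with compound at 10 μM in a resazurin assay, run to exclude host toxicity as the cause of anti-infective activity.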

Salmonella typhimurium [3] = test: Mutagenicity in Salmonella typhimurium TA98/TA100 assessed as revertant colonies/plate in absence of rat liver S9 fraction at 10 ug/spot after 2 to 3 days by Ames test; type: toxicity; conditions: salmonella enterica subsp. enterica serovar typhimurium
Outline: (§2)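 Mutagenicity was screened by the spot-based Ames test procedure, with compound applied at 10 μg/spot.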

Chlamydia trachomatis [4] = test: Antimicrobial activity against Chlamydia trachomatis serovar LGV-L2 454/Bu infected in human HeLa229 cells assessed as reduction in reinfection levels measured 44 to 48 hrs post infection by DAPI staining-based assay; type: functional, cell-based; conditions: HeLa 229; outline: as §1
Chlamydia trachomatis [5] = test: Antimicrobial activity against Chlamydia trachomatis serovar D UW-3 infected in human HeLa229 cells assessed as reduction in reinfection levels measured 44 to 48 hrs post infection by DAPI staining-based assay; type: functional, cell-based; conditions: serovar D UW-3, HeLa 229
Salmonella typhimurium [6] = test: Mutagenicity in Salmonella typhimurium TA98/TA100 assessed as revertant colonies/plate in presence of rat liver S9 fraction at 10 ug/spot after 2 to 3 days by Ames test; type: toxicity; conditions: salmonella enterica subsp. enterica serovar typhimurium; outline: as §2
Salmonella typhimurium [7] = test: Mutagenicity in Salmonella typhimurium TA1535/TA1538 assessed as revertant colonies/plate in presence of rat liver S9 fraction at 10 ug/spot after 2 to 3 days by Ames test; type: toxicity; conditions: salmonella enterica subsp. enterica serovar typhimurium; outline: as §2
Salmonella typhimurium [8] = test: Mutagenicity in Salmonella typhimurium TA1535/TA1538 assessed as revertant colonies/plate in absense of rat liver S9 fraction at 10 ug/spot after 2 to 3 days by Ames test; type: toxicity; conditions: salmonella enterica subsp. enterica serovar typhimurium; outline: as §2
Escherichia coli = test: Growth inhibition of Escherichia coli CCUG 17620 at 10 ug/ml after 24 hrs by disk diffusion method
Outline: (§3)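 Disk diffusion assay of vaginal flora species (S. aureus, E. coli, L. jensenii, S. agalactiae) and the fungus C. albicans, with compound tested at 10 μg/mL.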

Staphylococcus aureus = test: Growth inhibition of Staphylococcus aureus CCUG 1800 at 10 ug/ml after 24 hrs by disk diffusion method; outline: as §3
Lactobacillus jensenii = test: Growth inhibition of Lactobacillus jensenii CCUG 33572 at 10 ug/ml after 24 hrs by disk diffusion method; outline: as §3
Streptococcus agalactiae = test: Growth inhibition of Streptococcus agalactiae CCUG 4208 at 10 ug/ml after 24 hrs by disk diffusion method; outline: as §3
Candida albicans = test: Growth inhibition of Candida albicans at 10 ug/ml after 24 hrs by disk diffusion method; outline: as §3
Chlamydia trachomatis [9] = test: Antimicrobial activity against Chlamydia trachomatis serovar LGV-L2 454/Bu infected in human HeLa229 cells at 1 uM compound treated during 48 hrs of infection by DAPI staining-based assay; type: functional, cell-based
Outline: (§4)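 Time-of-addition format of the LGV-L2 HeLa infection/reinfection assay. Compound was present during the first 24 h, the second 24 h, or throughout the 48 h infection. Infectivity was then scored against untreated controls.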

Chlamydia trachomatis [10] = test: Antimicrobial activity against Chlamydia trachomatis serovar LGV-L2 454/Bu infected in human HeLa229 cells at 1 uM compound treated during first 24 hrs of infection by DAPI staining-based assay; type: functional, cell-based; outline: as §4
Chlamydia trachomatis [11] = test: Antimicrobial activity against Chlamydia trachomatis serovar LGV-L2 454/Bu expressing mCherry infected in human HeLa cells assessed as reduction in accumulation of BODIPY 22 in bacterial inclusions at 0.5 uM incubated for 48 hrs by BODIPY 22-based confocal microscopy

With `Nc1c(Cc2cccc3ccccc23)c(C2CC2)c2n(c1=O)C(c1nc(-c3ccccc3)n[nH]1)CS2` (configuration not stated) the Activity (Chlamydia trachomatis [1]) was 0.25 µM and the viability at 10 µM [2] was 100%.
With `Cc1cccc(-c2n[nH]c(C3CSc4c(C5CC5)c(Cc5cccc6ccccc56)cc(=O)n43)n2)c1` (configuration not stated) the Activity (Chlamydia trachomatis [1]) was 0.5 µM and the viability at 10 µM [2] was 95%.
For `O=c1cc(Cc2cccc3ccccc23)c(C2CC2)c2n1C(n1cc(-c3ccccc3)nn1)CS2` (configuration not stated), the Activity (Salmonella typhimurium [3]) was “Non-Toxic”, the Activity (Chlamydia trachomatis [1]) was 0.25 µM and the viability at 10 µM [2] was 96%. The EC50 (Chlamydia trachomatis [4]) was 18 nM, the EC50 (Chlamydia trachomatis [5]) was 37 nM and the Activity (Salmonella typhimurium [6]) was “Non-Toxic”. The Activity (Salmonella typhimurium [7]) was “Non-Toxic”, the Activity (Salmonella typhimurium [8]) was “Non-Toxic” and the “growth inhibition (GI)” value (Escherichia coli) was “Non-Toxic”. For the same compound, the “growth inhibition (GI)” value (Staphylococcus aureus) was “Non-Toxic”, the “growth inhibition (GI)” value (Lactobacillus jensenii) was “Non-Toxic” and the “growth inhibition (GI)” value (Streptococcus agalactiae) was “Non-Toxic”. For the same compound, the “growth inhibition (GI)” value (Candida albicans) was “Non-Toxic”, the Activity (Chlamydia trachomatis [9]) was “Active” and the Activity (Chlamydia trachomatis [10]) was “inactive”. The Activity (Chlamydia trachomatis [11]) was “Active”.
For `O=c1cc(Cc2cccc3ccccc23)c(C2CC2)c2n1C(NS(=O)(=O)c1ccccc1)CS2` (configuration not stated), the Activity (Chlamydia trachomatis [1]) was >2.5 µM and the viability at 10 µM [2] was 114%.
Compound `O=C(NC1CSc2c(C3CC3)c(Cc3cccc4ccccc34)cc(=O)n21)c1ccccc1` (configuration not stated) has an Activity (Chlamydia trachomatis [1]) of 2.5 µM and a viability at 10 µM [2] of 114%.
With `Nc1c(Cc2cccc3ccccc23)c(C2CC2)c2n(c1=O)C(n1cc(-c3ccccc3)nn1)CS2` (configuration not stated) the Activity (Salmonella typhimurium [3]) was “Non-Toxic”, the Activity (Chlamydia trachomatis [1]) was 0.25 µM and the viability at 10 µM [2] was 105%. The EC50 (Chlamydia trachomatis [4]) was 13 nM, the EC50 (Chlamydia trachomatis [5]) was 35 nM and the Activity (Salmonella typhimurium [6]) was “Non-Toxic”. The Activity (Salmonella typhimurium [7]) was “Non-Toxic”, the Activity (Salmonella typhimurium [8]) was “Non-Toxic” and the “growth inhibition (GI)” value (Escherichia coli) was “Non-Toxic”. The “growth inhibition (GI)” value (Staphylococcus aureus) was “Non-Toxic”, the “growth inhibition (GI)” value (Lactobacillus jensenii) was “Non-Toxic” and the “growth inhibition (GI)” value (Streptococcus agalactiae) was “Non-Toxic”. For the same compound, the “growth inhibition (GI)” value (Candida albicans) was “Non-Toxic”, the Activity (Chlamydia trachomatis [9]) was “Active” and the Activity (Chlamydia trachomatis [10]) was “inactive”. The Activity (Chlamydia trachomatis [11]) was “Active”.
With `O=C(CNC(=O)C1CSc2c(C3CC3)c(Cc3cccc4ccccc34)cc(=O)n21)c1ccccc1` (configuration not stated) the Activity (Chlamydia trachomatis [1]) was 2.5 µM and the viability at 10 µM [2] was 107%.
For `CC(C)(C)OC(=O)NC1CSc2c(C3CC3)c(Cc3cccc4ccccc34)cc(=O)n21` (configuration not stated), the Activity (Chlamydia trachomatis [1]) was >2.5 µM and the viability at 10 µM [2] was 105%.
Work on `O=c1cc(Cc2cccc3ccccc23)c(C2CC2)c2n1C(c1nc(-c3ccccc3)n[nH]1)CS2` (configuration not stated) yielded an Activity (Chlamydia trachomatis [1]) of 0.5 µM and a viability at 10 µM [2] of 98%.
With `O=c1cc(Cc2cccc3ccccc23)c(C2CC2)c2n1C(c1nnc(-c3ccccc3)o1)CS2` (configuration not stated) the Activity (Chlamydia trachomatis [1]) was 1 µM and the viability at 10 µM [2] was 103%.
With `O=c1cc(Cc2cccc3ccccc23)c(C2CC2)c2n1C(c1nc(-c3ccccc3)no1)CS2` (configuration not stated) the Activity (Chlamydia trachomatis [1]) was >2.5 µM and the viability at 10 µM [2] was 99%.
With `O=C(NS(=O)(=O)c1ccccc1)C1CSc2c(C3CC3)c(Cc3cccc4ccccc34)cc(=O)n21` (configuration not stated) the Activity (Chlamydia trachomatis [1]) was >2.5 µM and the viability at 10 µM [2] was 105%.
With `Nc1c(Cc2cccc3ccccc23)c(C2CC2)c2n(c1=O)C(C(=O)Nc1ccccc1)CS2` (configuration not stated) the Activity (Salmonella typhimurium [3]) was “Non-Toxic”, the Activity (Salmonella typhimurium [6]) was “Non-Toxic” and the Activity (Salmonella typhimurium [7]) was “Non-Toxic”. The Activity (Salmonella typhimurium [8]) was “Non-Toxic”.
For `O=c1cc(Cc2cccc3ccccc23)c(C2CC2)c2n1C(c1nc(-c3ccccc3)c[nH]1)CS2` (configuration not stated), the Activity (Chlamydia trachomatis [1]) was 2.5 µM and the viability at 10 µM [2] was 106%.
With `O=c1cc(Cc2cccc3ccccc23)c(C2CC2)c2n1C(c1nc(-c3ccccc3)co1)CS2` (configuration not stated) the Activity (Chlamydia trachomatis [1]) was 2.5 µM and the viability at 10 µM [2] was 83%.
With `O=c1cc(Cc2cccc3ccccc23)c(C2CC2)c2n1C(c1ncc(-c3ccccc3)s1)CS2` (configuration not stated) the Activity (Chlamydia trachomatis [1]) was >2.5 µM and the viability at 10 µM [2] was 97%.
